Measured values pooled from the literature.
Lines come from different studies, so protocols differ.
Target: Serine/threonine-protein kinase OSR1 (OXSR1, Homo sapiens, UniProt O95747)

| Compound | test | system | setting | endpoint | result |
| --- | --- | --- | --- | --- | --- |
| N#CC1(c2ccccn2)CCN(Cc2cc(C(=O)N3CCCC3)c(=O)n3ccccc23)CC1 | cell-free assay, competition with immobilised ligand |  | 1 µM | remaining binding | 100% |
| Nc1ncnc2occ(-c3ccc(NC(=O)Nc4cc(C(F)(F)F)ccc4F)cc3)c12 | cell-free assay, inhibitor |  | 20 µM | remaining signal | 9.5% |
| COc1ccc2c(O[C@@H]3C[C@H]4C(=O)N[C@]5(C(=O)O)CC5/C=C\CCCCC[C@H](NC(=O)OC5CCCC5)C(=O)N4C3)cc(-c3csc(NC(=O)C(C)C)n3)nc2c1C (stereo partly shown) | cell-free assay, competition with immobilised ligand |  | 1 µM | remaining binding | 82% |
| CCN1CCN(Cc2ccc(NC(=O)c3ccc(C)c(Oc4ccnc5[nH]ccc45)c3)cc2C(F)(F)F)CC1 | target engagement in cells, inhibitor, chemoproteomics | Huh-7 | 1 µM | inhibition | -64.3% |
| CCCCNc1ncc2c(-c3ccc(F)cc3)nn(C[C@H]3CC[C@H](N)CC3)c2n1 | target engagement in cells, inhibitor, chemoproteomics |  | 20 mM | inhibition | 8.2% |
| COc1cc(Nc2cnc(C#N)c(O[C@H](C)CN(C)C)n2)ncc1-c1cnn(C)c1 | enzyme activity, inhibitor, radiometric |  | 1 µM | remaining activity | 115% |
| CC1(C)NC(=O)c2[nH]c3c(Cl)c(Cl)ccc3c2C1C#N (stereo not shown) | thermal stability, DSF |  | 10 µM | ΔTm | -0.1 °C |
| O=C1Nc2ccc(Cl)cc2C1=Cc1cc(Cl)c(O)c(Cl)c1 | cell-free assay |  | 0.5 µM | remaining signal | 91.6% |
| COCCOc1nc(-c2ccc(Cl)nc2)nc2c1CN(C(=O)c1ncn3ccccc13)CC2 | cell-free assay, competition with immobilised ligand |  | 0.1 µM | remaining binding | 100% |
| Cn1c2c(Cl)c(Cl)ccc2c2cn[nH]c(=O)c21 | thermal stability, DSF |  | 10 µM | ΔTm | -0.2 °C |
| COc1cc(Nc2c(C#N)cnc3cc(OCCCN4CCN(C)CC4)c(OC)cc23)c(Cl)cc1Cl | cell-free assay |  | 0.5 µM | remaining signal | 100% |
| CCCCN(CCCC)C(=O)CN1C[C@H](c2cc(OC)c3c(c2)OCO3)[C@@H](C(=O)O)[C@@H]1CC(C)(C)CCC | cell-free assay, competition with immobilised ligand |  | 1 µM | remaining binding | 89.5% |
| Cc1ccc(C(=O)Nc2ccc(CN3CCN(C)CC3)c(C(F)(F)F)c2)cc1C#Cc1cnc2cccnn12 | enzyme activity, inhibitor |  | 23.5 nM | remaining activity | 96% |
| CO[C@@H](C)c1c(Nc2ccc([C@@H](N(C)C(=O)C3CCS(=O)(=O)CC3)C(F)(F)F)cc2)cnc2cc(Cl)nn12 | cell-free assay, competition with immobilised ligand |  | 1 µM | remaining binding | 100% |
| O=C1NC(=O)c2cc(Nc3ccc(F)cc3)c(Nc3ccc(F)cc3)cc21 | cell-free assay |  | 0.5 µM | remaining signal | 101% |
| O=C(O)c1cc(-c2ccc(C3CCNCC3)cc2)c2ccc(-c3ccc(C(F)(F)F)cc3)cc2c1 | cell-free assay, competition with immobilised ligand |  | 1 µM | remaining binding | 100% |
| Cn1c2c(c3ccc(Cl)c(Cl)c31)C(C#N)C1(CCOCC1)NC2=O (stereo not shown) | thermal stability, DSF |  | 10 µM | ΔTm | -0.5 °C |
| Cc1cc(NC(=O)c2cccc(S(F)(F)(F)(F)F)c2)cc(-n2ccn3nc(-c4cccnc4)cc23)c1 | cell-free assay, competition with immobilised ligand |  | 1 µM | remaining binding | 100% |
| CC(C)(O)[C@H]1CC[C@H](Nc2ccc3ncc(-c4cccc(C(F)(F)F)c4)n3n2)CC1 | enzyme activity, inhibitor |  | 1 µM | remaining activity | 102% |
| CN1CCC2(CC1)NC(=O)c1c(c3ccc(Cl)c(Cl)c3n1C)C2C#N (racemic) | thermal stability, DSF |  | 10 µM | ΔTm | -0.3 °C |
| Cc1sc(C(=O)NC2COC2)cc1-n1cc(NC(=O)Nc2c(F)cccc2Cl)cn1 | enzyme activity, inhibitor |  | 10 µM | remaining activity | 127% |
| Cn1c2c(c3ccc(Cl)c(Cl)c31)C(C#N)C1(CCCC1)NC2=O (stereo not shown) | thermal stability, DSF |  | 10 µM | ΔTm | -0.1 °C |
| CS(=O)(=O)CCNCc1ccc(-c2ccc3ncnc(Nc4ccc(OCc5cccc(F)c5)c(Cl)c4)c3c2)o1 | cell-free assay |  | 0.5 µM | remaining signal | 105% |
| Cn1c2c(c3ccc(Cl)c(Cl)c31)C(C#N)C1(CCNCC1)NC2=O (racemic) | thermal stability, DSF |  | 10 µM | ΔTm | -0.1 °C |
| FC(F)(F)Oc1cccc(-c2cnc3ccc(-c4ccncc4)nn23)c1 | enzyme activity, inhibitor, radiometric |  | 5 µM | activity vs control | 104% |
